The values below come from ChEMBL document CHEMBL1156597, “Structure-activity relationship of kahalalide F synthetic analogues” (J Med Chem, 2008).

In general, LC50 refers to the concentration lethal to half of the exposed cells or organisms. Usually GI50 stands for the concentration at which growth is held to half of that of the control. In general, TGI refers to the concentration at which net growth stops. Low values mean greater sensitivity of the cells, high ones lower sensitivity of the cells.

The nature of experiment [1]: Cytotoxicity against human IGROV cells after 48 hrs by SRB assay. The experiment is classed as functional. Particulars: read-out: LC50 (the source's name). Put shortly: (§1)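 Cells grown in RPMI 1640 with 10% FBS and penicillin/streptomycin at 37 °C and 5% CO₂, trypsinized, then seeded at 5 × 10³/well. After 18 h drug-free attachment, samples in DMSO/EtOH/PBS (0.5:0.5:99) were added for 48 h continuous exposure. Cells were fixed with cold TCA (1 h, 4 °C) and stained with SRB (10 min). Tris-solubilized stain read at 490 nm. Triplicate wells, mean ± SD; GI₅₀ derived.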
(In general: The SRB assay estimates cell density from bound dye.)

The next experiment relates to A549. Kind of experiment: Cytotoxicity against human A549 cells after 48 hrs by SRB assay. The experiment is classed as functional, cell-based. The conditions noted are these: Homo sapiens, A549, 48 h. Put shortly: as §1
The subject of experiment [2] is LoVo. Kind of experiment: Cytotoxicity against human LoVo cells after 48 hrs by SRB assay. The class given is functional. Particulars: for CC50: read-out: LC50 (the source's name).
For a further experiment, the system named is HeLa. In words: Cytotoxicity against human HeLa cells after 48 hrs by SRB assay. Particulars: for CC50: read-out: LC50 (the source's name). The class given is functional. Put shortly: as §1
Another experiment concerns DU-145. In words: Cytotoxicity against human DU145 cells after 48 hrs by SRB assay. Particulars: Homo sapiens, DU-145, 48 h; read-out: LC50 (the source's name). The experiment is classed as functional, cell-based. Put shortly:
as §1

Experiment [3] can be described thus: Cytotoxicity against human HeLa-APL cells after 48 hrs by SRB assay. The experiment is classed as functional. Put shortly:
as §1

The nature of experiment [4]: Cytotoxicity against human IGROV-ET cells after 48 hrs by SRB assay. The class given is functional. Particulars: for CC50: read-out: LC50 (the source's name). In outline:
as §1

For the next experiment, the system named is K562. Kind of experiment: Cytotoxicity against human K562 cells after 48 hrs by SRB assay. Particulars: K562, 48 h; for CC50: read-out: LC50 (the source's name). The experiment is classed as functional. Put shortly:
as §1

A further experiment has as its system SK-MEL-28. In words: Cytotoxicity against human SK-MEL-28 cells after 48 hrs by SRB assay. The class given is functional, cell-based. Particulars: Homo sapiens, SK-MEL-28, 48 h; read-out: LC50 (the source's name). Put shortly:
as §1

Experiment [5] relates to LoVo. Kind of experiment: Cytotoxicity against human doxorubicin resistant LoVo cells after 48 hrs by SRB assay. The class given is functional. The conditions noted are these: for CC50: read-out: LC50 (the source's name). Put shortly:
as §1

Another experiment deals with HT-29. In words: Cytotoxicity against human HT29 cells after 48 hrs by SRB assay. The experiment is classed as functional, cell-based. Particulars: Homo sapiens, HT-29, 48 h; for CC50: read-out: LC50 (the source's name). In outline:
as §1

The next experiment relates to PANC-1. Kind of experiment: Cytotoxicity against human PANC1 cells after 48 hrs by SRB assay. The class given is functional. Particulars: PANC-1, 48 h; for CC50: read-out: LC50 (the source's name). Put shortly: as §1

As to `C/C=C1\NC(=O)[C@H](Cc2ccccc2)NC(=O)[C@@H](C(C)C)NC(=O)[C@@H]([C@H](C)CC)NC(=O)[C@H](NC(=O)[C@H](NC(=O)[C@H](CCCN)NC(=O)[C@H]2CCCN2C(=O)[C@H](NC(=O)[C@@H](NC(=O)[C@@H](NC(=O)CNC(=O)CCCC(C)C)[C@@H](C)O)C(C)C)C(C)C)[C@H](C)CC)[C@H](C)OC(=O)[C@H](C(C)C)NC1=O`, the CC50 in experiment [1] stood at 1.43 µM; with LoVo [2] it was 5.18 µM; in the experiment on HeLa, 1.65 µM; with DU-145 it was 1.75 µM; in experiment [4] it was 1.2 µM; with K562, 4.39 µM. The CC50 with SK-MEL-28 amounted to 2.04 µM; with LoVo [5] it was 5.2 µM; in the experiment with HT-29, 5.41 µM; in the experiment on PANC-1, 2.11 µM. This molecule gave a median lethal concentration (LC50) in the experiment with A549 of 1.89 µM. The GI50 amounted to 8.76 µM in the experiment on LoVo [2]; 0.672 µM in the experiment on HeLa; 3.85 µM with K562; 11.1 µM in the experiment with LoVo [5]; 10.9 µM with HT-29; 0.499 µM with PANC-1. For the same molecule, the TGI in the experiment on LoVo [2] stood at 8.9 µM; in the experiment on HeLa, 1.32 µM; in the experiment with K562 it was 11.4 µM; with LoVo [5] it was 9.1 µM; with HT-29 it was 9.54 µM; in the experiment with PANC-1, 1.25 µM. In addition, in experiment [3], the LC50 (concentration giving 50% net cell kill) turned out to be 1.89 µM.
`C/C=C1\NC(=O)[C@H](Cc2ccccc2)NC(=O)[C@H](C(C)C)NC(=O)[C@@H]([C@H](C)CC)NC(=O)[C@H](NC(=O)[C@H](NC(=O)[C@H](CCCN)NC(=O)[C@H]2CCCN2C(=O)[C@H](NC(=O)[C@@H](NC(=O)[C@@H](NC(=O)[C@H](NC(=O)CCCC(C)C)C(C)C)[C@@H](C)O)C(C)C)C(C)C)[C@H](C)CC)[C@H](C)OC(=O)[C@H](C(C)C)NC1=O`: the CC50 in [1] is 1.39 µM; with LoVo [2] it was 5.04 µM; with HeLa, 1.61 µM; with DU-145 it was 1.7 µM; in experiment [4], 1.17 µM; in the experiment with K562, 4.27 µM. The CC50 in the experiment with SK-MEL-28 is 1.99 µM; in the experiment with LoVo [5], 5.06 µM; in the experiment with HT-29, 5.26 µM; in the experiment on PANC-1, 2.83 µM. Further, the LC50 with A549 amounted to 1.83 µM. Further, the values for the GI50 (in the experiment with LoVo [2]; in experiment [4] (read-out: GI50); in the experiment with PANC-1) were 5.49 µM, 1.22 µM and 1.68 µM, respectively. The results for the TGI (with LoVo [2]; in experiment [4]; in the experiment on PANC-1) were 8.66 µM, 2.86 µM and 4.98 µM, respectively. Moreover, the LC50 (concentration giving 50% net cell kill) in experiment [3] was found to be 1.84 µM.
